The test system of experiment [1] is Rattus norvegicus. The experiment is described as follows: Rat rotation experiments were conducted to evaluate rational behavior of the rats by administering at a dose of […] subcutaneously. It counts as functional.
A short description of experiment [2]: Intrinsic activity relative to dopamine at D-2 receptor. It counts as functional.
For experiment [3], the target named is T1, D(2) dopamine receptor (Rattus norvegicus, UniProt P61169). Briefly: Binding affinity using [3H]-spiperone radioligand competitive binding assay against dopamine receptor D2. The method, boiled down: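 Rat striatal membranes in Tris pH 7.4 buffer with salts and ascorbate. [3H]spiperone at 300 pM final; nonspecific binding with 10 μM YM-09151-2. Incubated 20 min at 37 °C, then filtered. Ki derived from IC50 by Cheng-Prusoff.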
T1 sequence (P61169 whole entry): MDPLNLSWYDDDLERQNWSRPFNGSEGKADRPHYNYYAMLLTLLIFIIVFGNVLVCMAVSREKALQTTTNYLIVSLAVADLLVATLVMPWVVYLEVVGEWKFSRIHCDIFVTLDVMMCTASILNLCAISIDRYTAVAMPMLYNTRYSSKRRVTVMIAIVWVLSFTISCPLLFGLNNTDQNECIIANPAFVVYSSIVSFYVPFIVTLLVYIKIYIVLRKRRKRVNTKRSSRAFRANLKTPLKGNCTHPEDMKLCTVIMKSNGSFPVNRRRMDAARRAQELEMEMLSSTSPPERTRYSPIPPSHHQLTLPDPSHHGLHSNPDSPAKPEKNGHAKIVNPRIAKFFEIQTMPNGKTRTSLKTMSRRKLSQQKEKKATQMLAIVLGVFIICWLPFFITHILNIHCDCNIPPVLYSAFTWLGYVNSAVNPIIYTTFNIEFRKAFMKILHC

The target of experiment [4] is T2, Adrenergic receptor alpha-1 (Rattus norvegicus, UniProt P15823+P23944+P43140).
T2 sequence (P15823 whole entry): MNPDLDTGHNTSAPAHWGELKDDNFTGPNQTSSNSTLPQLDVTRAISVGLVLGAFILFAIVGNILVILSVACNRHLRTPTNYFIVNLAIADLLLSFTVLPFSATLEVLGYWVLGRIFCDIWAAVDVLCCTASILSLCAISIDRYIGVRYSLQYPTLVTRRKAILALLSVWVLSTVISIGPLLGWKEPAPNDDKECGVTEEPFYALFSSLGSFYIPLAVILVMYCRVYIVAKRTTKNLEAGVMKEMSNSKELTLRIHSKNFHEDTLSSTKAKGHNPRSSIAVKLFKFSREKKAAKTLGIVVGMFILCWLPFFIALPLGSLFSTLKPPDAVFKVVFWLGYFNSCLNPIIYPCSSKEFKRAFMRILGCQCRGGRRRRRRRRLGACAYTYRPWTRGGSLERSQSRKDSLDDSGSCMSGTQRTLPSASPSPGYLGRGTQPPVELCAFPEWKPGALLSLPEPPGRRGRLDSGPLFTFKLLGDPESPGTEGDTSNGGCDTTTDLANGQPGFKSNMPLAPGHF
T2 sequence (P23944 whole entry): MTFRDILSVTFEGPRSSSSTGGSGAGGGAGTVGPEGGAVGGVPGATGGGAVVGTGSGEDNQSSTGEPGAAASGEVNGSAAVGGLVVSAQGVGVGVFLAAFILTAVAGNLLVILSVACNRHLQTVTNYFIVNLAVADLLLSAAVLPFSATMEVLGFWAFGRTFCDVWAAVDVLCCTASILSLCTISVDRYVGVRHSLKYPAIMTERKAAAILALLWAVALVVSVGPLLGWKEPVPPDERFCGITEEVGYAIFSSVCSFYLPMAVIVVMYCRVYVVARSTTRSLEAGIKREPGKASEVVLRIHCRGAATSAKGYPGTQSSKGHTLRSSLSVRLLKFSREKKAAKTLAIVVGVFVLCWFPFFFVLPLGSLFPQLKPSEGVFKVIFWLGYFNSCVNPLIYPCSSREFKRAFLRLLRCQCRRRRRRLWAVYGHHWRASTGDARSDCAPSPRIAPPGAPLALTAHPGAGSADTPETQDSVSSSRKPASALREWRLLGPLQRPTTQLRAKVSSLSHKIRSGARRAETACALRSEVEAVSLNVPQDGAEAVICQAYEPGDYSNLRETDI
T2 sequence (P43140 whole entry): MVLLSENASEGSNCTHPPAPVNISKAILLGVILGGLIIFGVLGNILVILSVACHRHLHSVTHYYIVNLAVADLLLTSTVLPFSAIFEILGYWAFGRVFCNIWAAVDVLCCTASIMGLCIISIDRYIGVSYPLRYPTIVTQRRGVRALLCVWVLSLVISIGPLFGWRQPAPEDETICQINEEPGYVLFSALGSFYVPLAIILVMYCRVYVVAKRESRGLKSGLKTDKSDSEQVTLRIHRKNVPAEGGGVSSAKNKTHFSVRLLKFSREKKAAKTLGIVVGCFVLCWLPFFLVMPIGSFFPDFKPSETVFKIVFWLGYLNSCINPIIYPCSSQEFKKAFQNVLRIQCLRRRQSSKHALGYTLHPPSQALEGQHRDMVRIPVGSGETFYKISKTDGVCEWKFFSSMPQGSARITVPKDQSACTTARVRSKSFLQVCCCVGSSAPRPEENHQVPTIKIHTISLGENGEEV
Briefly: Binding affinity towards alpha-1 adrenergic receptor using [3H]prazosin as radioligand in competitive binding assay. It is filed as protein assay. The method, boiled down:
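Frozen rat cortex membranes (300g then 48000g spins) in Tris pH 7.4 buffer with salts and ascorbate. [3H]prazosin at 1.0 nM final; nonspecific binding with 10 μM phentolamine. Incubated 45 min at 37 °C, then filtered. Ki via Cheng-Prusoff.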

Experiment [5] concerns the target T1, D(2) dopamine receptor. The experiment is described as follows: Concentration required to inhibit 50% dopamine receptor D2 in a cell free homogenate of intermediate lobe of pituitary gland. It counts as functional.
Experiment [6] relates to Rattus norvegicus. The experiment is described as follows: Rat rotation experiments were conducted to evaluate rational behavior of the rats by administering at a dose of 1.0 umol/kg subcutaneously. It is filed as functional. The method, boiled down:
(§1)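 Rats with unilateral 6-hydroxydopamine lesions of the nigrostriatal bundle. Compound given subcutaneously or orally at the stated dose. Net contralateral rotations counted over 2 h after dosing and reported as mean ± SEM; negative values indicate ipsilateral turning.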

Experiment [7] has as its target T3, 5-hydroxytryptamine receptor 1A (Rattus norvegicus, UniProt P19327).
T3 sequence (P19327 whole entry): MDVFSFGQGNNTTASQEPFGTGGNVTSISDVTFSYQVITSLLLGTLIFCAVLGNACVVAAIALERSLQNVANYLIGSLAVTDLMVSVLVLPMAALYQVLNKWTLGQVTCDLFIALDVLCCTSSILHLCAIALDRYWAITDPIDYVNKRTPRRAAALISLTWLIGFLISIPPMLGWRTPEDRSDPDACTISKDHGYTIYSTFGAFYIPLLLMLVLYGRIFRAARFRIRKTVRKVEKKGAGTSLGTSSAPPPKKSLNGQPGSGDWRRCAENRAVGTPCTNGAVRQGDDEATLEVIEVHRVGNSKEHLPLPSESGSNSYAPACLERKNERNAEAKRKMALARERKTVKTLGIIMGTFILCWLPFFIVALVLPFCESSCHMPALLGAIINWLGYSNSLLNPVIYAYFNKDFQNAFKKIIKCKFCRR
The experiment is described as follows: Binding affinity towards 5-hydroxytryptamine 1A receptor using [3H]8-OH-DPAT as radioligand in competitive binding assay. In short, it runs like this:
(§2)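 Rat anterior cortex membranes, pelleted and preincubated 30 min at 37 °C in 50 mM Tris-HCl pH 7.7, 4 mM CaCl2, 10 μM pargyline. Label [3H]8-OH-DPAT, 800 pM final; nonspecific binding with 10 μM spiroxatrine. Ki derived from IC50 by Cheng-Prusoff; mean with SEM range.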

Experiment [8] relates to Rattus norvegicus. Briefly: Rat rotation experiments were conducted to evaluate rational behavior of the rats by administering at a dose of 2.0 umol/kg subcutaneously. It counts as functional. In short, it runs like this: as §1
For experiment [9], the target named is T4, D(1A) dopamine receptor (Rattus norvegicus, UniProt P18901). Briefly: Inhibition of Dopamine receptor D1 activity by functional cyclase assay using cell free homogenate of rat striatum. It counts as tissue-based. In short, it runs like this:
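Adenylate cyclase stimulation in cell-free homogenate of rat striatum. EC50 is the concentration giving half-maximal stimulation of cAMP production.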

The target in experiment [10] is T4, D(1A) dopamine receptor. The experiment is described as follows: Binding affinity using [125 I] SCH 23982 radioligand competitive binding assay on dopamine receptor D1.
For experiment [11], the system named is Rattus norvegicus. The experiment is described as follows: Rat rotation experiments were conducted to evaluate rational behavior of the rats by administering at a dose of […] oral. It counts as functional.
The target of experiment [12] is T3, 5-hydroxytryptamine receptor 1A. The experiment is described as follows: Binding affinity was evaluated by using [3H]8-OH-DPAT radioligand by using competitive binding assay on 5-hydroxytryptamine 1A receptor. In short, it runs like this: as §2

Consider six molecules from ChEMBL document CHEMBL1125832, “Synthesis and dopaminergic activity of 3-substituted 1-(aminomethyl)-3,4-dihydro-5,6-dihydroxy-1H-2-benzopyrans: characterization of an auxiliary binding region in the D1 receptor” (J Med Chem, 1991).

A value given as a limit tells only on which side of the number the result lay.

T4 sequence (P18901 whole entry): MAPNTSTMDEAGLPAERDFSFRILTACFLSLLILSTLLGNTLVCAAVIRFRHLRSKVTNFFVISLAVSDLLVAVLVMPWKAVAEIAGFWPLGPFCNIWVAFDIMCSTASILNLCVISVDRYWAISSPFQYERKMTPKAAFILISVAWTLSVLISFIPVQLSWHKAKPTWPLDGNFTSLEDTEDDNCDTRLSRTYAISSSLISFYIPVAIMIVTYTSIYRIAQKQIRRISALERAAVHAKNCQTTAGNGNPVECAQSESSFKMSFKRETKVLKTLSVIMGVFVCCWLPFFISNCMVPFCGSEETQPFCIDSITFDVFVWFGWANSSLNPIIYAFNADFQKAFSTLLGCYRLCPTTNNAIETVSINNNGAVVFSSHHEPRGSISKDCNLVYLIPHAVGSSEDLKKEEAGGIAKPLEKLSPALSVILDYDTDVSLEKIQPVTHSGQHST

As to `NC[C@@H]1OC(c2ccccc2)Cc2c1ccc(O)c2O` (stereo partly drawn), the Activity with Rattus norvegicus [1] turned out to be 895; with Rattus norvegicus [6], 53. Besides, in experiment [2], the Intrinsic activity came to 101%. The Ki on D(2) dopamine receptor [3] was 0.776 µM; in experiment [4] it was 10.8 µM; in experiment [7] it was 18.1 µM. The molecule also displayed an EC50 at D(2) dopamine receptor [5] of 3.91 µM.

As for `NC[C@@H]1O[C@H](c2ccccc2)Cc2c1ccc(O)c2O`, the Intrinsic activity in experiment [2] turned out to be 98%. The Activity is given as 1525 with Rattus norvegicus [8] and 1113 in the experiment with Rattus norvegicus [6]. Further, the figures for the Ki in experiment [4] and in experiment [7] were over 10 µM and 2.55 µM, respectively.

Take `C=CCNC[C@@H]1OC(C2CCCCC2)Cc2c1ccc(O)c2O` (stereo partly drawn): the Activity with Rattus norvegicus [1] is listed as 667. Further, the EC50 at D(1A) dopamine receptor [9] worked out at 0.0303 µM. In addition, the Ki in [4] is over 10 µM; on D(1A) dopamine receptor [10] it was 1.54 µM; in experiment [7], over 20 µM.

Take `NC[C@H]1O[C@@H](c2ccccc2)Cc2c1ccc(O)c2O`: the Intrinsic activity in experiment [2] amounted to 96%. The same molecule showed an Activity in the experiment with Rattus norvegicus [8] of -22. Moreover, the Ki on D(2) dopamine receptor [3] is 4.61 µM; in experiment [4], 6.06 µM; in [7], over 20 µM. This molecule also gave an EC50 at D(2) dopamine receptor [5] of 2.85 µM.

Turning to `NC[C@@H]1OC(C2CCCCC2)Cc2c1ccc(O)c2O` (stereo partly drawn), the Intrinsic activity in experiment [2] was found to be 85%. In addition, the figures for the EC50 on D(1A) dopamine receptor [9] and at D(2) dopamine receptor [5] were 0.0017 µM and 7.03 µM, respectively. Moreover, the Ki is 1.12 µM at D(2) dopamine receptor [3], over 10 µM in [4], 0.0054 µM at D(1A) dopamine receptor [10] and over 20 µM in [7].

Regarding `CC(C)(C)C1Cc2c(ccc(O)c2O)[C@H](CN)O1` (stereo partly drawn), the Activity was determined as 689 in the experiment with Rattus norvegicus [11] and 354 with Rattus norvegicus [1]. The figures for the EC50 at D(1A) dopamine receptor [9] and on D(2) dopamine receptor [5] were 0.0523 µM and over 10 µM, respectively. In addition, the Ki in experiment [12] was over 20 µM; at D(2) dopamine receptor [3] it was 8.19 µM; in experiment [4], over 10 µM; on D(1A) dopamine receptor [10] it was 0.0318 µM.
